Results from different studies.
Lines come from different studies, so protocols differ.
Target: Cannabinoid receptor 1 (CNR1, Homo sapiens, UniProt P21554)

| Compound | assay | test system | setting | endpoint | value |
| --- | --- | --- | --- | --- | --- |
| CN(CCN1CCC(OC(=O)Nc2ccccc2-c2ccccc2)CC1)C(=O)c1ccc(CN2CCC(C(N)=O)CC2)cc1 | ligand displacement, radioligand | – | 1 µM | inhibition | -3% |
| CC(C)N1CCC[C@H]1CNC(=O)c1cn(C2CCCC2)c(=O)c2c1c1ccccc1n2C | ligand displacement, radioligand | – | 10 µM | inhibition | 48% |
| COc1ccc(S(=O)(=O)N2CCCCC2)cc1C | ligand displacement, radioligand | – | 10 µM | inhibition | < 30% |
| CCOC(=O)C(CC)(CCCSCCOCCOCCNc1ccc([N+](=O)[O-])c2nonc12)NC(=O)c1ccc(C2CC2)c(Cc2ccc(F)cc2)n1 (racemic) | cAMP, agonist | – | – | Emax | 126% |
| CCN(CC)CCCC[C@H](NC(=O)[C@H](CC(C)C)NC(=O)[C@H](C)NC(=O)[C@H](Cc1ccccc1)NC(=O)c1ccc(C(C)(C)C)cc1)C(=O)N[C@@H](CO)C(=O)OC | ligand displacement, radioligand | – | 10 µM | remaining binding | 113% |
| CC(C)C(NC(=O)c1nn(Cc2ccc(F)cc2)c2ccccc12)C(N)=O (centres unmarked) | calcium signal, agonist, fluorescence | – | – | Emax | 120% |
| Clc1ccc2c(C3CCN(CCc4c[nH]c5ccccc45)CC3)c[nH]c2c1 | ligand displacement, radioligand | – | 10 µM | inhibition | -27% |
| N#Cc1c(Oc2cccc(OS(=O)(=O)CCCC(F)(F)F)c2)cccc1C(F)(F)F | calcium signal, agonist, fluorescence | CHO | – | Emax | 39% |
| COCc1c(-c2cc3cc(C)cc(OC)c3s2)c2c(N)ncnn2c1CN1CCNC(=O)C1 | ligand displacement, radioligand | – | 10 µM | inhibition | 26% |
| c1ccc(C(NCCNC(c2ccccc2)c2ccccc2)c2ccccc2)cc1 | cell-free assay | – | 10 µM | inhibition | 102% |
| O=C1N=C(N2CCCCN2)S/C1=C\c1ccc(F)cc1O | ligand displacement, radioligand | – | 10 µM | inhibition | < 10% |
